The species entered for assay [1] is Rattus norvegicus. The experiment in a line: (§1) Compound is evaluated for [3H]dopamine uptake inhibition in rat forebrain. In kind it is functional.
Assay [2] in a line: Ratio of IC50 of [3H]cocaine to that of dopamine. Type of assay: functional.
For assay [3], the target named is Glutamate NMDA receptor. The experiment in a line: Ability of compound to displace [3H]TCP from rat brain homogenates. Type of assay: tissue-based.
For assay [4], the target named is T1, Sodium-dependent dopamine transporter (Rattus norvegicus, UniProt P23977). The experiment in a line: Displacement of [3H]BTCP (1-[1-(2-benxo[b]thienyl)cyclohexyl]piperidine) from rat forebrain dopamine transporter. Put shortly:
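Rat forebrain membranes (40000 g pellet) in 0.32 M sucrose/10 mM Tris·HCl pH 7.4. 0.4-0.6 nM [3H]BTCP incubated with test compound in 50 mM Na phosphate buffer, pH 7.4, for 90 min on ice. Nonspecific binding with 10 µM BTCP. Filtration, then scintillation counting. Six concentrations in triplicate, duplicate experiments on different preparations. IC50 taken as 50% inhibition of total binding.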
For orientation: Loss of bound radioactivity is the signal in a displacement assay; it reports binding, not function.

The target in assay [5] is T1, Sodium-dependent dopamine transporter. The assay is described as follows: Inhibition of [3H]cocaine binding to rat forebrain […]. The method in brief: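 Rat forebrain membranes washed in 0.25 M sucrose/10 mM Na2HPO4 pH 7.4. […] Filtration with ice-cold saline wash, then scintillation counting. Six concentrations in triplicate, duplicate experiments on different preparations. IC50 taken as 50% inhibition of total binding.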

Assay [6] has as its target Glutamate NMDA receptor. The assay is described as follows: Binding affinity of compound at site labelled by [3H]TCP in guinea pig brain homogenates. In kind it is tissue-based.
For assay [7], the species on record is Rattus norvegicus. The description is as §1.
Assay [8] has as its target Glutamate NMDA receptor. The assay is described as follows: Ability to displace [3H]-TCP from rat brain homogenate. In kind it is tissue-based.

For 13 compounds, IC50, Ratio and Ki results are on record in ChEMBL document CHEMBL1126651, “Synthesis and biological evaluation of 1-[1-(2-benzo[b]thienyl)cyclohexyl]piperidine homologues at dopamine-uptake and phencyclidine- and sigma-binding sites” (J Med Chem, 1993).

Bounds are passed on as bounds.

T1 sequence (P23977 whole entry): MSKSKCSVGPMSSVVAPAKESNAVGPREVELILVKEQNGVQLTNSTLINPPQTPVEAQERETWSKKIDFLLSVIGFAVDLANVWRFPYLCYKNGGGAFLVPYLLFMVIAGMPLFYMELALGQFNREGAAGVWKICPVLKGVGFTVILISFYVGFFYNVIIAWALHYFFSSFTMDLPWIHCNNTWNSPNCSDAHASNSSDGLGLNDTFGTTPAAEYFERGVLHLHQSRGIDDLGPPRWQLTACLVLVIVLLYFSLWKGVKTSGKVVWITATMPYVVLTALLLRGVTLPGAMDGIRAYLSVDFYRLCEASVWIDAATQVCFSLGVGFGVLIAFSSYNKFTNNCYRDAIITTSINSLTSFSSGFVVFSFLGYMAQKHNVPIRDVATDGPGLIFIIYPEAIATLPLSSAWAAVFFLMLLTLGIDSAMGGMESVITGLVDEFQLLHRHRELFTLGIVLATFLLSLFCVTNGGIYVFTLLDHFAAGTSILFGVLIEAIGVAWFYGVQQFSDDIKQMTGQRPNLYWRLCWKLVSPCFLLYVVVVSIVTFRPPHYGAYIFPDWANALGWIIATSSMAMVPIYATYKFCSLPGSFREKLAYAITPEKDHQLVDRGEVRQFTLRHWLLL

By IC50 is commonly meant the concentration at which inhibition is half-maximal. By Ki is commonly meant a dissociation constant, usually derived from enzyme kinetics or from competition with a known ligand. Read a high Ki as weaker binding. Consider `NC1(c2cc3ccccc3s2)CCCCCC1`, for which the values for the IC50 (in the assay listed under Rattus norvegicus [1]; in assay [4]; in assay [5]) were 550 nM, 416 nM and 1340 nM, respectively. Moreover, the Ratio in assay [2] stood at 2.4. On Glutamate NMDA receptor [3], this compound gave a Ki above 10000 nM.

Take `c1ccc2sc(C3(N4CCCC4)CCCC3)cc2c1`: the inhibition constant (Ki) on Glutamate NMDA receptor [6] is above 10000 nM. In addition, the IC50 in the assay listed under Rattus norvegicus [1] is 19 nM; in assay [4], 13 nM; in assay [5] it was 26 nM. Also, the Ratio in assay [2] came out at 1.4.

Compound `NC1(c2cc3ccccc3s2)CCCCC1` registered a Ki at Glutamate NMDA receptor [6] above 10000 nM. The IC50 was 78 nM in the assay filed under Rattus norvegicus [1], 123 nM in assay [4] and 684 nM in assay [5]. Further, the Ratio in assay [2] was 8.8.

Turning to `COC(=O)[C@H]1[C@@H](OC(=O)c2ccccc2)C[C@@H]2CC[C@H]1N2C` [COCAINE], the 50% inhibitory concentration (IC50) in the assay listed under Rattus norvegicus [7] was 138 nM.

On to `c1ccc2sc(C3(N4CCCCCC4)CCCCC3)cc2c1`, for which the inhibition constant (Ki) on Glutamate NMDA receptor [6] is above 10000 nM. For the same compound, the IC50 in the assay filed under Rattus norvegicus [1] came out at 43 nM; in assay [4], 18 nM; in assay [5] it was 36 nM. Besides, in assay [2], the Ratio turned out to be 0.84.

Compound `c1ccc2sc(C3(N4CCCCCC4)CCCC3)cc2c1` registered a Ki on Glutamate NMDA receptor [6] above 10000 nM. In addition, the results for the IC50 (in the assay filed under Rattus norvegicus [1]; in assay [4]; in assay [5]) were 132 nM, 21 nM and 62 nM, respectively. Further, in assay [2], the Ratio came out at 0.47.

For `c1ccc2sc(C3(N4CCCCC4)CCCCC3)cc2c1`, the inhibitory constant (Ki) on Glutamate NMDA receptor [8] is above 10000 nM. In addition, the concentration for half-maximal inhibition (IC50) in the assay filed under Rattus norvegicus [1] amounted to 9 nM; in assay [4], 0.66 nM; in assay [5] it was 41 nM. Moreover, in assay [2], the Ratio was 4.6.

With `c1ccc2sc(C3(N4CCCCC4)CCCC3)cc2c1`, at Glutamate NMDA receptor [6], the Ki was above 10000 nM. For the same compound, the results for the IC50 (in the assay listed under Rattus norvegicus [1]; in assay [4]; in assay [5]) were 24 nM, 15 nM and 76 nM, respectively. Moreover, in assay [2], the Ratio turned out to be 3.2.

Consider `c1ccc2sc(C3(N4CCCCC4)CCCCCC3)cc2c1`, for which the IC50 in the assay filed under Rattus norvegicus [1] was determined as 55 nM; in assay [4] it was 19 nM; in assay [5], 111 nM. Further, in assay [2], the Ratio amounted to 2. The compound also displayed a Ki on Glutamate NMDA receptor [3] above 10000 nM.

In the case of `NC1(c2cc3ccccc3s2)CCCC1`, the values for the 50% inhibitory concentration (IC50) (in the assay filed under Rattus norvegicus [1]; in assay [4]; in assay [5]) were 148 nM, 630 nM and 933 nM, respectively. Moreover, the Ratio in assay [2] came to 6.3. In addition, the Ki on Glutamate NMDA receptor [3] is above 10000 nM.

Regarding `c1ccc2sc(C3(N4CCCCCC4)CCCCCC3)cc2c1`, the IC50 in the assay listed under Rattus norvegicus [1] amounted to 252 nM; in assay [4], 67 nM; in assay [5], 386 nM. Also, the Ratio in assay [2] was determined as 1.5. Besides, the inhibition constant Ki on Glutamate NMDA receptor [3] is above 10000 nM.

On Glutamate NMDA receptor [6], `c1ccc2sc(C3(N4CCCC4)CCCCC3)cc2c1` had a Ki above 10000 nM. Further, the concentration for half-maximal inhibition (IC50) was determined as 11 nM in the assay filed under Rattus norvegicus [1], 6.7 nM in assay [4] and 12 nM in assay [5]. In assay [2], the Ratio was 1.1.

Take `c1ccc2sc(C3(N4CCCC4)CCCCCC3)cc2c1`: the IC50 was 27 nM in the assay filed under Rattus norvegicus [1], 13 nM in assay [4] and 52 nM in assay [5]. The Ratio in assay [2] was 1.9. On Glutamate NMDA receptor [3], this compound returned a Ki above 10000 nM.
